# Bioassay records as filed in PubChem BioAssay.
# Most compounds without a hit are left out; they make up all but 2.8% or so of the library.
# PAFAH1B3 FP inh: PAFAH1B3 enzyme inhibitors, primary screen, biochemical, fluorescence polarization, human; inhibition, % at 3.39 µM; hit rate 0.28% among 340,000; AID 492972, 2010; recombinant PAFAH1B3, FP-rhodamine probe; Platelet-activating factor acetylhydrolase IB subunit alpha1 (Homo sapiens), Q15102;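 active = inhibition above the screen-wide average of all tested compounds plus 3 SD, cut at about 25% in these data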;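 also: 0% = enzyme with DMSO only and 100% = wells lacking PAFAH1B3 protein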
# mABHD4 FP: ABHD4 inhibitors, primary screen, biochemical, fluorescence polarization, mouse | (Lyso)-N-acylphosphatidylethanolamine lipase (Mus musculus), Q8VD66 | purified mABHD4, FP-Rh probe fluorescence polarization | inhibition, % at 8.92 µM | hit rate 0.54% among 370,000 | AID 720543, 2013;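 active = inhibition exceeding the mean over every tested compound plus 3 SD, cut at about 30% in these data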;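 also: 0% = plate median of compound wells and 100% = S159A mutant with DMSO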
#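 Doses – 8.92 µM, single dose · Material – wild-type mouse ABHD4 protein · Replication – single well per compound (singlicate) · Measure – percent inhibition of probe binding, normalized to plate controls · Schedule – 45 min compound pre-incubation plus 60 min probe step, 25 °C · Detection – fluorescence polarization with parallel and perpendicular emission, 525/598 nm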
# HTRA1 inh: HTRA1 serine protease inhibitors, primary screen, biochemical, fluorescence polarization, HTS; Q92743; recombinant HTRA1, FP-rhodamine activity-based probe; inhibition, % at 5.96 µM; hit rate 0.5% among 340,000; AID 504803, 2011; in the data active = inhibition above about 36%;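 also: 0% = enzyme with DMSO and 100% = wells lacking enzyme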
# PAFAH2 inh: PAFAH2 enzyme inhibitors, primary screen, biochemical, fluorescence polarization, human | recombinant PAFAH2, FP-rhodamine activity probe | inhibition, % at 3.39 µM | hit rate 0.99% among 340,000;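 active = inhibition above the mean over all tested compounds plus 3 SD, cut at about 30% in these data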;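 also: inhibitors block probe labeling of enzyme so polarization drops; 0% = enzyme with DMSO and 100% = wells lacking PAFAH2 protein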
# pPAFAH inh: pPAFAH enzyme inhibitors, primary screen, biochemical, fluorescence polarization, human; Platelet-activating factor acetylhydrolase (Homo sapiens), Q13093; recombinant pPAFAH, FP-rhodamine probe fluorescence polarization; inhibition, % at 3.39 µM; hit rate 1.5% among 330,000; AID 463082, 2010;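 active = inhibition above the mean inhibition across the screen plus 3 SD, cut at about 25% in these data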;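 also: inhibitors block binding of the rhodamine activity-based probe so polarization drops; 0% = enzyme with DMSO and 100% = wells lacking pPAFAH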
# Target sequence (Q13093 whole entry, looked up): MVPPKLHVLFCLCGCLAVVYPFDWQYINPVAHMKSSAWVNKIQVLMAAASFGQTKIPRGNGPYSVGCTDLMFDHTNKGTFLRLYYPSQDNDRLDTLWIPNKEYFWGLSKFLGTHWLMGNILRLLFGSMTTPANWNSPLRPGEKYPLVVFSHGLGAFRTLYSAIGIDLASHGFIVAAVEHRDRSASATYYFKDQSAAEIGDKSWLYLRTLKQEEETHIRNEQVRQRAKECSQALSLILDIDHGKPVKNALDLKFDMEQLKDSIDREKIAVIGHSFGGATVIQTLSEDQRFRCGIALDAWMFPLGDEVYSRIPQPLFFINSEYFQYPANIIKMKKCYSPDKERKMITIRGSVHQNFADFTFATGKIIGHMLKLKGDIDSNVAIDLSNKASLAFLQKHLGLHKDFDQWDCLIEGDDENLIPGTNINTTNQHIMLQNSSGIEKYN
# PAFAH1B2 FP inh: PAFAH1B2 enzyme inhibitors, primary screen, biochemical, fluorescence polarization, human. AID 492953, 2010. Platelet-activating factor acetylhydrolase IB subunit alpha2 (Homo sapiens), P68402. inhibition, % at 3.39 µM. hit rate 1.2% among 340,000. recombinant PAFAH1B2, FP-rhodamine activity probe;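 active = inhibition above the mean of all tested compounds plus 3 SD, cut at about 24% in these data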;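 also: 0% = enzyme with DMSO and 100% = wells lacking PAFAH1B2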
# Target sequence (P68402 whole entry, looked up): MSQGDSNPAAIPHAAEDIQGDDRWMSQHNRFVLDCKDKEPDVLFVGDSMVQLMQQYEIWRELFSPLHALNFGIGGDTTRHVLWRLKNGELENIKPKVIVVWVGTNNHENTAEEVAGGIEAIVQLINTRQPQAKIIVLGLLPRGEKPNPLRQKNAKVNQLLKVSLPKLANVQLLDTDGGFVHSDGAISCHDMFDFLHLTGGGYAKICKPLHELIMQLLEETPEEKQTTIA
# Active calls of the source: *; . = no result given.
SMILES,PAFAH1B3 FP inh,mABHD4 FP,HTRA1 inh,PAFAH2 inh,pPAFAH inh,PAFAH1B2 FP inh
CCOC(=O)c1c(C)[nH]c(C(=O)OCc2ccccc2F)c1C,5,-10,-10,5,29*,4
O=C(CCN1CCN(S(=O)(=O)c2ccc(Cl)cc2)CC1)Nc1ccccc1F,-4,-3,-1,3,0,23
CC(=O)OCCCN1C(=O)CCC12CCC(C)CC2 (stereo not drawn),.,0,.,.,.,.
Cc1cccc(NC(=O)Nc2ccccc2C(=O)N2CCCC2)c1,.,3,.,.,.,.
CCC1COCCS(=O)(=O)N1Cc1ccccc1F (stereo not drawn),2,1,-4,-6,-3,-1
CCCCc1ccc(-c2csc(/C(C#N)=C\c3ccc(C)o3)n2)cc1,-9,12,-12,-8,10,-3
CCOC(=O)c1sc2cc([N+](=O)[O-])cc(SCC(=O)OC)c2c1N,5,27,-3,4,25*,-2
O=C(c1cc(-c2ccco2)on1)N1CCc2ccccc2C1,-9,-6,10,0,30*,4
COCCNC(=O)c1onc(CSc2ccc(Cl)cc2)c1C(=O)O,6,4,-2,10,4,28*
Cc1ccc(NS(=O)(=O)c2ccc3c(c2)CC(=O)N3)c(C)c1,7,-5,-22,5,33*,9
CC(C)c1ccc(NS(=O)(=O)c2ccc3[nH]cc(C(=O)N4CCC(C(N)=O)CC4)c(=O)c3c2)cc1,6,-3,-4,1,70*,2
N#CC1=C(N)SC(N)=C(C#N)C1c1ccoc1,.,.,.,.,68*,.
Cc1ccc(C)c(SCC(=O)OCC(=O)c2ccco2)c1,6,7,-1,15,28*,1
CC(=O)C[C@@H](O)CC(=O)[C@@H]1OC(=O)CCCCCCCCc2ccccc21,-11,-1,-5,-3,3,28*
O=S(=O)(c1ccc(Cl)s1)N1CCCCC1,3,-3,1,2,0,11
O=Cc1ccc(O)c(O)c1,9,4,2,1,1,-3
O=C1C(Cc2ccccc2)Nc2ncnc(N3CCc4ccccc4C3)c2N1Cc1ccc(Cl)cc1 (stereo not drawn),-8,.,-49,-8,4,19
O=S1(=O)c2ccc(Br)cc2OC[C@H](Cc2ccccc2)N1Cc1cn(Cc2ccc(F)cc2)nn1,.,-6,.,.,.,.
O=c1oc2ccccc2c(Nc2cc3ccccc3cc2O)c1[N+](=O)[O-],10,11,22,16,27*,4
O=S(=O)(c1ccc(F)cc1)N1CCN=C1SCc1cccnc1,2,-3,1,6,-2,8
O=C(Nc1ccccc1)Nc1nc2ncccn2c1-c1ccc(F)c(F)c1,.,-5,.,.,.,.
O=C(c1cc(-c2ccco2)nc2ccccc12)N1CCN(Cc2ccccc2)CC1,2,3,8,2,11,3
COc1ccc(CNC(=O)COC(=O)c2ccc3ncsc3c2)cc1OC,-1,-4,2,2,3,4
CC(=O)c1ccc(OCC(=O)N2CCN(S(=O)(=O)c3ccc(C)cc3C)CC2)cc1,15,-5,2,0,32*,6
CC(COc1cccc(Br)c1)CN1CCC(C(O)(c2ccccc2)c2ccccc2)CC1 (stereo not drawn),.,9,.,.,.,.
SMILES,PAFAH1B3 FP inh,mABHD4 FP,HTRA1 inh,PAFAH2 inh,pPAFAH inh,PAFAH1B2 FP inh
CC1=C(C(=O)N2CCOCC2)C(c2ccc(O)cc2)NC(=S)N1 (stereo not drawn),2,-12,5,-9,-1,6
CC(C)(C)c1ccc(OCC(=O)NNC(=S)NC(=O)c2ccccc2[N+](=O)[O-])c(Br)c1,6,1,-6,12,29*,39*
CC(C)(C)SCCNS(=O)(=O)c1ccccc1,-1,-3,-2,9,19,13
COc1cccc([C@@H]2CC=C(C(=O)O)[C@H](c3ccccc3)N2S(=O)(=O)c2ccc(C)cc2)c1,-6,8,-6,5,2,12
COc1ccc(NS(=O)(=O)c2ccc(OC)c(N(C)S(=O)(=O)c3ccc(Cl)cc3)c2)cc1,-5,-5,-40,-2,28*,1
CSC[C@@H]1NC(=S)N(c2ccc(C)cc2)C1=O,49*,-3,-50,15,14,27*
O=c1[nH]c2ccc(S(=O)(=O)N3CCC(Cc4ccccc4)CC3)cc2o1,0,-8,-10,4,14,29*
COc1cc(/C=N/n2cnnc2)ccc1OCCSc1ccc(C)cc1,1,-23,-7,0,11,24*
CCN(C(=O)Cn1nnc(-c2ccncc2)n1)c1ccccc1,.,-3,.,.,.,.
CC(C)C(=O)OCCCN1C(=O)CCC12CCC(c1ccccc1)CC2 (stereo not drawn),.,3,.,.,.,.
NC1=NC(=O)/C(=C/c2cn(CCC(=O)O)nc2-c2ccc(Cl)cc2)S1,6,-8,-1,5,1,50*
CC(C)(C)OC(=O)NCc1ccccc1/C=C/S(=O)(=O)NCc1ccc(F)cc1,.,-10,.,.,.,.
Cc1ccc(NC(=O)C2CCCN(S(=O)(=O)c3cccc4nonc34)C2)cc1 (stereo not drawn),-6,0,0,12,-4,0
COc1ccc(/C=C/C(=O)NC2=NCCS2)c(OC)c1,.,0,.,.,.,.
O=C(CCc1ccccc1)N[C@H]1[C@H](OC(=O)c2ccco2)CCC[C@@]12C(=O)N(Cc1ccccc1)c1ccccc12,.,-8,.,.,.,.
CN(C)c1ccc(N=Cc2ccco2)cc1,6,.,55*,2,28*,7
Cc1ccc(C)n1-c1ccc(C(=O)O)cc1,.,.,.,.,31*,.
Cc1ccc(NC(=O)COC(=O)Cc2csc(-c3cccc(F)c3)n2)cc1C,8,2,-10,2,27*,20
CCCC(=O)NC(c1ccc(N(C)C)cc1)c1ccc2cccnc2c1O (stereo not drawn),7,16,35,7,11,1
Clc1ccc(C2Nc3cccc4cccc(c34)N2)cc1Cl,17,14,21,12,6,8
Cc1ccc(S(=O)(=O)c2nc(S(=O)(=O)c3ccc(C)cc3)c(N3CCN(CCO)CC3)s2)cc1,3,-15,-12,0,26*,3
Cc1ccc(NS(=O)(=O)c2cccc(C(=O)Nc3c(C)n(C)n(-c4ccccc4)c3=O)c2)cc1,.,.,.,.,25*,.
